Source: PubChem BioAssay (several laboratories)
MPTP inh: inhibitors of mitochondrial permeability transition pore. isolated mouse mitochondria, Ca2+ swelling absorbance, 30 min. inhibition, % at 10 µM. 360,000 tested, 1.4% active;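 active = inhibition of 50% or more, scaled per plate between neutral and stimulator controls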
GRIN3A LBD mod: NR3A (human) ligand-binding domain modulation; NR3A LBD differential scanning fluorimetry, Tm shift; 0% = protein alone, 100% = glycine-bound protein; Tm shift relative to glycine control, % at 25 µM; 340,000 tested, 2.5% active; AID 1259313;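 active = melting temperature shift of at least 10% of the positive control shift, at one fixed dose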
Tb MetRS inh: Trypanosoma brucei MetRS inhibition; purified T. brucei MetRS, ATP depletion, Kinase-Glo luminescence; AID 624268; inhibition, % at 11.9 µM; 360,000 tested, 0.4% active;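 active = inhibition above a per-plate cutoff of the control wells' mean inhibition plus 3 SD, cut at about 5.5% in these data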
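Material – parasite MetRS enzyme · Medium – HEPES-MgCl2-KCl buffer plus DTT, spermine, BSA, pyrophosphatase · Reagent – ATP, methionine and E. coli bulk tRNA substrates · Times – 15 min enzyme-compound preincubation, 2 h reaction, 10 min detection, 25 °C · Measured by – luminescence of leftover ATP · Evaluation – percent inhibition relative to median high and low control wells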
CHOP inhibitor: inhibitors of CHOP induction in ER stress response | inhibition, % at 10 µM | 220,000 tested, 3.8% active | AID 2732 | CHO-K1 CHOP-promoter luciferase, tunicamycin-induced, 15-18 h;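 active = compounds that reduced the stress-induced luciferase reporter signal by more than about 70% of percent inhibition, limit read from the data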
EBV gp42 block: EBV gp42 inhibition; Fluorescence polarization binding assay, mP read-out; inhibition, % (tested at 21.74 µM); 220,000 tested, 0.42% active; AID 1085; in the data active = inhibition above about 50%
Target sequence (Q1HVG2 whole entry, looked up): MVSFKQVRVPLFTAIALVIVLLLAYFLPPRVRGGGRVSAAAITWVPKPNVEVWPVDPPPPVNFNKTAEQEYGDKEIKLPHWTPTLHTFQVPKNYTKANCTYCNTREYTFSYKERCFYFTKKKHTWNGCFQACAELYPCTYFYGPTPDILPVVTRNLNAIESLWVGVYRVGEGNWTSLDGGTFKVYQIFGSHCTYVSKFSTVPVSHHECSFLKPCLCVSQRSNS
WT yeast gro inh: growth inhibition of WT yeast, mitochondrial fusion screen. AID 1362. inhibition, % at 10 µM. 190,000 tested, 2.1% active. mitochondrial fusion phenotypic screen, WT strain; in the data active = inhibition above about 58%; tested in S. cerevisiae
Hits are given with their value; – = inactive; · = no result given. In the library only some 6.4% were active in any assay of this set; here they are far more common.

SMILES | MPTP inh | GRIN3A LBD mod | Tb MetRS inh | CHOP inhibitor | EBV gp42 block | WT yeast gro inh
COc1cccc(C(=O)N2CCN(Cc3ccccc3C(F)(F)F)CC2)c1 | – | – | – | 71 | – | –
CCOC(=O)c1c(C)cccc1OCC(N)=O | – | 25 | – | – | – | –
CCOC(=O)c1c(C)[nH]c(C(=O)COC(=O)CNS(=O)(=O)c2ccc(C)cc2)c1C | – | – | – | · | · | ·
CC(NC(=O)/C(C#N)=C/c1ccc(OCC(=O)O)cc1)c1ccccc1 (configuration not stated) | – | – | – | · | · | ·
O=C(CSc1nnc2c(n1)[nH]c1ccccc12)Nc1ccc(N2CCOCC2)cc1 | – | – | – | – | – | ·
Cc1ccc(C)c(N2CCN(CC3CC=CCC3)CC2)c1 (configuration not stated) | – | – | – | 72 | – | –
O=C(Cc1ccccc1)N[C@@H](Cc1ccccc1)c1nc2ccccc2[nH]1 | – | – | – | – | – | –
c1ccc(Nc2nn[nH]n2)cc1 | – | – | – | 82 | – | –
COc1ccc(CCNC(=O)CN2C(=O)NC3(CCc4ccccc43)C2=O)cc1 (configuration not stated) | – | – | – | · | · | ·
Cc1ccccc1OCc1nc2ccccc2c(=O)n1N | – | – | – | – | – | –
CCOc1cc(C)c(C(C)C)cc1S(=O)(=O)n1ccc(C)n1 | – | – | – | 77 | – | –
CCOC(=O)[C@]12CCC=C1N(Cc1ccccc1)C(=O)[C@H](CC(=O)NCCc1ccccc1OC)C2 | – | · | – | · | · | ·
Cc1c(C#N)c(O)n(CCO)c(=O)c1N=Nc1ccc2c(c1)COC2=O | – | – | – | 94 | – | ·
COC(=O)c1ccc(-n2cnc(Cl)n2)c(F)c1 | – | – | – | – | – | –
Nc1c(C(=O)Nc2ccc(Br)cc2)sc2nc(N3CCOCC3)c3c(c12)CCCC3 | – | · | – | · | · | ·
COc1cc(NC(=O)c2ccco2)c(OC)cc1NC(=O)Nc1cccc(Cl)c1 | – | 22.0 | – | – | – | –
CCCSc1nc2c(c(=O)[nH]c(=O)n2C)n1Cc1ccc(C)cc1 | – | – | – | 81.3 | – | –
Cc1ccc(N/N=C(\Cc2nc3ccccc3[nH]2)c2ccccc2)cc1 | – | – | – | – | – | –
Cc1cc(C(F)F)n2nc(C(=O)Nc3sc4c(c3C(N)=O)CCC4)nc2n1 | – | – | – | – | – | –
COc1ccccc1NC(=O)c1ccc(-n2cccn2)c([N+](=O)[O-])c1 | – | – | – | – | – | –
O=C(Nc1ccccc1C(=O)O)c1ccc(NC(=O)C2CC2)cc1 | – | – | – | · | · | ·
Cc1cccc(C(=O)NCC(=O)NNC(=O)c2ccccc2O)c1 | – | 14 | – | · | · | ·
CCCCNC(=S)N/N=C/C1=CCC2CC1C2(C)C (configuration not stated) | – | – | – | – | – | 70
Cc1ccc(O)c(C(=O)/C=C/c2ccc3c(c2)OCCCO3)c1 | – | – | – | – | – | 61
CC(=O)Nc1ccc(NC(=O)CSC2=NS(=O)(=O)c3cc(F)ccc3N2)cc1 | – | – | – | · | · | ·
SMILES | MPTP inh | GRIN3A LBD mod | Tb MetRS inh | CHOP inhibitor | EBV gp42 block | WT yeast gro inh
Cc1ccc(CN2CC(=O)N3[C@H]4c5ccccc5OC[C@@H]4[C@H](c4ccccc4)[C@]3(C)C2=O)cc1 | – | – | – | · | · | ·
CCn1c(-c2cc(-c3ccc(OC(C)C)cc3)nc3ccccc23)n[nH]c1=S | – | – | – | – | – | –
O=C1NC(=O)C(c2ccccc2)(C2CCCC2)N1 (configuration not stated) | – | – | – | · | · | ·
O=C1NN(c2ccc(Br)cc2)C(=O)/C1=C\c1ccc(O)cc1O | – | 28 | – | · | · | ·
Cc1ccc(C(=O)Nc2ncc3c(n2)CC(c2ccco2)CC3=O)cc1 (configuration not stated) | – | – | – | – | – | –
Cc1ccc(NC(=O)CSCC(=O)N2CCN(c3cccc(C(F)(F)F)c3)CC2)cc1 | – | – | – | · | · | ·
CC1CC1C(=O)OCC(=O)NCc1ccc(Cl)cc1 (configuration not stated) | – | – | – | – | – | –
CCOc1ccc2nc(N/C(N)=N/C(=S)Nc3cccc(OC)c3)nc(C)c2c1 | – | 14 | – | – | – | ·
Cc1ccc(C)c(NC(=S)Nc2cccnc2)c1 | – | – | – | – | – | –
